Data from ChEMBL document CHEMBL1152827, “Bis-pyrazolines: synthesis, characterization and antiamoebic activity as inhibitors of growth of Entamoeba histolytica” (Eur J Med Chem, 2009).

Tests used:
[1] = Cytotoxicity against human kidney epithelial cells after 44 hrs by MTT assay; type: cell-based; conditions: Epithelial cell
[2] = Selectivity index, ratio of IC50 for human kidney epithelial cells to IC50 for Entamoeba histolytica HM-1:IMSS trophozoites; set-up: species or system Epithelial cell
Summary of the method: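 Safety index calculated as IC50 in human kidney epithelial cells (MTT, 44 h plus 4 h) divided by IC50 against E. histolytica HM1:IMSS (72 h eosin-stained microdilution assay).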

Entamoeba histolytica = experiment: Antiamoebic activity against Entamoeba histolytica HM-1:IMSS trophozoites after 72 hrs by microdilution method; type: functional, organism-based
Summary of the method: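 E. histolytica HM1:IMSS trophozoites grown in TYIS-33 medium. Compounds dissolved in DMSO, diluted in medium to 1 mg/ml, then two-fold serial dilutions. Inoculum 1.7 × 10⁴ organisms/well. Plates gassed with N₂ and held at 37 °C for 72 h. Amoebae fixed in cold MeOH and stained with eosin, dye released with 0.1 N NaOH, OD read at 490 nm. Percent inhibition plotted against log dose; IC50 from linear regression.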

For `Cc1ncc([N+](=O)[O-])n1CCO` [METRONIDAZOLE], the IC50 [1] was > 100 µM and the “Ratio IC50” value [2] was >55.55.

With `Cc1cccc(NC(=S)N2N=C(c3ccccc3)CC2c2ccc(C3CC(c4ccccc4)=NN3C(=S)Nc3cccc(C)c3)cc2)c1` (configuration not stated) the IC50 [1] was > 90 µM, the “Ratio IC50” value [2] was >50 and the IC50 (Entamoeba histolytica) was > 1.8 µM.

In the case of `S=C(NC1CCCC1)N1N=C(c2ccccc2)CC1c1ccc(C2CC(c3ccccc3)=NN2C(=S)NC2CCCC2)cc1` (configuration not stated), the IC50 [1] is reported as > 90 µM, the “Ratio IC50” value [2] is reported as >50 and the IC50 (Entamoeba histolytica) is reported as > 1.8 µM.

In the case of `S=C(NC1CCCCCCC1)N1N=C(c2ccccc2)CC1c1ccc(C2CC(c3ccccc3)=NN2C(=S)NC2CCCCCCC2)cc1` (configuration not stated), the IC50 [1] is reported as > 90 µM, the “Ratio IC50” value [2] is reported as >97.8 and the IC50 (Entamoeba histolytica) is reported as 0.92 µM.

For `S=C(N1CCCC1)N1N=C(c2ccccc2)CC1c1ccc(C2CC(c3ccccc3)=NN2C(=S)N2CCCC2)cc1` (configuration not stated), the IC50 [1] was > 90 µM, the “Ratio IC50” value [2] was >50 and the IC50 (Entamoeba histolytica) was > 1.8 µM.

For `Cc1ccc(NC(=S)N2N=C(c3ccccc3)CC2c2ccc(C3CC(c4ccccc4)=NN3C(=S)Nc3ccc(C)cc3)cc2)cc1` (configuration not stated), the IC50 [1] was > 90 µM, the “Ratio IC50” value [2] was >50 and the IC50 (Entamoeba histolytica) was > 1.8 µM.

For `Fc1ccc(NC(=S)N2N=C(c3ccccc3)CC2c2ccc(C3CC(c4ccccc4)=NN3C(=S)Nc3ccc(F)cc3F)cc2)c(F)c1` (configuration not stated), the IC50 [1] was > 90 µM, the “Ratio IC50” value [2] was >145 and the IC50 (Entamoeba histolytica) was 0.62 µM.

For `S=C(NC1CCCCC1)N1N=C(c2ccccc2)CC1c1ccc(C2CC(c3ccccc3)=NN2C(=S)NC2CCCCC2)cc1` (configuration not stated), the IC50 [1] was > 90 µM, the “Ratio IC50” value [2] was >77.6 and the IC50 (Entamoeba histolytica) was 1.16 µM.

For `CN(Cc1ccccc1)C(=S)N1N=C(c2ccccc2)CC1c1ccc(C2CC(c3ccccc3)=NN2C(=S)N(C)Cc2ccccc2)cc1` (configuration not stated), the IC50 [1] was > 90 µM, the “Ratio IC50” value [2] was >50 and the IC50 (Entamoeba histolytica) was > 1.8 µM.

With `O=[N+]([O-])c1ccc(NC(=S)N2N=C(c3ccccc3)CC2c2ccc(C3CC(c4ccccc4)=NN3C(=S)Nc3ccc([N+](=O)[O-])cc3)cc2)cc1` (configuration not stated) the IC50 [1] was > 90 µM, the “Ratio IC50” value [2] was >214 and the IC50 (Entamoeba histolytica) was 0.42 µM.

For `NC(=S)N1N=C(c2ccccc2)CC1c1ccc(C2CC(c3ccccc3)=NN2C(N)=S)cc1` (configuration not stated), the IC50 [1] was > 90 µM, the “Ratio IC50” value [2] was >57.3 and the IC50 (Entamoeba histolytica) was 1.57 µM.
